Compound activity: PubChem BioAssay, The Scripps Research Institute Molecular Screening Center
This is a sample that favours compounds with a hit; in the whole collection about 4.5% have one here.
TAAR1 ag: human TAAR1 agonism; Q96RJ0; 360,000 compounds, 0.99% hits; activation, % at 3 µM; CHO RD-HGA16 TAAR1, Fluo-8 calcium fluorescence; vehicle wells 0%, saturating PEA agonist 100%;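 active = activation above the mean activation of all test compounds in the run plus 3 SD, cut at about 38% in these data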
Target sequence (Q96RJ0 whole entry, looked up): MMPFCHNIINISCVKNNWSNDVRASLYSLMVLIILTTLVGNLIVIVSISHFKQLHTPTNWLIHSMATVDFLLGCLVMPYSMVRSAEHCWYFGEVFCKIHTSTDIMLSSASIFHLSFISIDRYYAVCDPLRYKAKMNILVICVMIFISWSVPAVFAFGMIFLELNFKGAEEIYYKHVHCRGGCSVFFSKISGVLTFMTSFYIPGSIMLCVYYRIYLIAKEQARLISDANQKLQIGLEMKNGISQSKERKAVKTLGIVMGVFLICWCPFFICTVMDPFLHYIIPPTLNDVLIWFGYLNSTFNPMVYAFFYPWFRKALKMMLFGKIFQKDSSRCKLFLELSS
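test system = CHO RD-HGA16 cells carrying human TAAR1 plus Gα16 | schedule = 17-24 h seeding, 75 min 37 °C dye, 30 min RT | compound dosing = 3 µM single concentration | control set = DMSO and PEA EC100 | replicates = n 1 | signal = Fluo-8 fluorescence, 5 s baseline then 140 s kinetic read | measure = percent activation vs PEA EC100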
OX1R antag-1: blocks the human orexin 1 receptor | O43613 | 330,000 compounds, 1.8% hits | inhibition, % at 6.6 µM | OX1R-expressing cells, FRET antagonist read-out; in the data active = inhibition mostly above about 38%, no sharp cut-off; inactive = mostly below about 40%;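 also: 0% = agonist challenge alone and 100% = reference antagonist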
GPR7 antagonist: blocks human GPR7 receptor signaling. P48145. 290,000 compounds, 1.1% hits. AID 1861. GPR7-expressing cells, fluorescence antagonist assay. inhibition, % at 4.4 µM; in the data active = inhibition above about 16%, passing the limit was not always enough;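 also: cells stimulated with the agonist NPW; 0% = agonist with vehicle and 100% = vehicle without agonist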
Target sequence (P48145 whole entry, looked up): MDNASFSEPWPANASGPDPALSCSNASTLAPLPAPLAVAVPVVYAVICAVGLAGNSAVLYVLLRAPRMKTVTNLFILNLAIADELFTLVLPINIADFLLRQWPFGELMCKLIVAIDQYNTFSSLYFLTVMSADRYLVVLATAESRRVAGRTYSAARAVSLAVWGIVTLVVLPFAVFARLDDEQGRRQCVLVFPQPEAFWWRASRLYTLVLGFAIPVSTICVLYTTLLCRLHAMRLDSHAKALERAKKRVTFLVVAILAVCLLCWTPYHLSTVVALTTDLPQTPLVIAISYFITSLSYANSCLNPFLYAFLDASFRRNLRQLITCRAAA
OX1R antag-2: antagonists of human orexin 1 receptor. O43613. CHO/OX1R cells, Fluo-8 calcium fluorescence, orexin A. inhibition, % at 5 µM. 330,000 compounds, 0.43% hits;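 active = inhibition above its plate's threshold, mean inhibition of all tested compounds on the plate plus 3 SD, cut at about 37% in these data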;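 also: 0% = orexin A challenge wells and 100% = SB-334867-A antagonist wells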
TAAR1 antagonist: human TAAR1 antagonism; CHO RD-HGA16 TAAR1, Fluo-8 calcium fluorescence, antagonist; inhibition, % at 3 µM; AID 624466; 360,000 compounds, 1.5% hits; Q96RJ0;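 active = inhibition above a per-plate cutoff, the mean inhibition of test compounds on that plate plus 3 SD, cut at about 49% in these data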;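 also: 0% = DMSO plus EC80 beta-PEA response and 100% = DMSO alone without agonist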
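Test system – hTAAR1-expressing CHO RD-HGA16 cells, Gα16-coupled · Also added – β-PEA at EC80 concentration, post-compound challenge · Compound – 3 µM, single point · Incubation – dye loading 75 min at 37 °C, then 30 min room temperature · Measured by – Fluo-8 intracellular calcium dye fluorescence, real-time kinetic reads · Benchmarks – vehicle and agonist controls · Replicates – singlicate, one well per test compound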
CHO parental Ca: counter-screen for OX1R antagonists: effect in parental CHO cells; parental CHO-K1, ATP-induced calcium, Fluo-8 fluorescence; AID 463079; 330,000 compounds, 0.63% hits; inhibition, % at 5.6 µM;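 active = inhibition above that plate's mean sample inhibition plus 3 SD, cut at about 26% in these data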;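 also: 0% = ATP-challenged DMSO wells and 100% = DMSO wells without ATP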
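Test system: parental CHO cells; detection: calcium-sensitive Fluo-8 fluorescence; evaluation: percent inhibition of calcium signal; also added: ATP as calcium-mobilizing challenge; repeats: one well per compound; control set: ATP-challenged DMSO wells low, unchallenged DMSO wells high; compound: single nominal dose of 5.6 µM per compound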
TAAR1 ag confirm: confirmation of human TAAR1 agonists. shares compounds with TAAR1 ag. CHO RD-HGA16 TAAR1, Fluo-8 calcium fluorescence; scaled: DMSO 0%, maximal phenethylamine 100%. activation, % at 3 µM. 2,400 compounds, 82% hits. AID 651783;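 active = activation above a cutoff set at the run's mean compound activation plus 3 SD, cut at about 39% in these data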
Ga16 ag counter: nonselective agonist in parental cells, TAAR1 agonist counter-screen. shares compounds with TAAR1 ag. CHO-Ga16 parental, Fluo-8 calcium fluorescence; normalized to maximal ATP response, DMSO zero. activation, % at 3 µM. 2,400 compounds, 50% hits. AID 651787;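 active = activation above the run cutoff, the mean activation over all tested wells plus 3 SD, cut at about 12% in these data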;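 also: 0% = DMSO wells and 100% = maximal ATP response on the peak over basal ratio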
TAAR1 desens: counter-screen for human TAAR1 agonists: agonists that desensitize TAAR1; inhibition, % at 3 µM; 2,400 compounds, 46% hits; AID 651951; CHO RD-HGA16 hTAAR1, Fluo-8 calcium, beta-PEA response inhibition; shares compounds with TAAR1 ag;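 active = inhibition above the run cutoff, the mean inhibition of all test compounds plus 3 SD, cut at about 49% in these data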;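 also: beta-PEA stimulus applied at its EC80; loss of beta-PEA calcium signal after compound pretreatment read as receptor desensitization; 0% = DMSO with beta-PEA at EC80 and 100% = DMSO alone without agonist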
Ga16 antag count: nonselective Ga16 antagonist in TAAR1 agonist counter-screen. shares compounds with TAAR1 ag. CHO-Ga16 ATP-induced calcium, Fluo-8 fluorescence. inhibition, % at 3 µM. 2,400 compounds, 39% hits;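 active = inhibition above the plate's mean compound inhibition plus 3 SD, computed per plate, cut at about 22% in these data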;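 also: 0% = EC80 ATP with DMSO and 100% = DMSO wells without ATP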
Starred values were filed as active, the others as inactive; ! = repeats disagree.

For S=c1[nH]ccn1CCc1ccccc1 the results were TAAR1 ag 62*, OX1R antag-1 0, GPR7 antagonist 8, OX1R antag-2 -18, TAAR1 antagonist 4, CHO parental Ca -11, TAAR1 ag confirm 64*, Ga16 ag counter 0, TAAR1 desens 36 and Ga16 antag count 1.
CCn1c(SCc2nc3ccccc3c(=O)[nH]2)nnc1-c1cccnc1 was read as TAAR1 ag 8, OX1R antag-1 -3, GPR7 antagonist -11, OX1R antag-2 -3, TAAR1 antagonist 2 and CHO parental Ca -1.
Oc1c(C=Nc2cccc3cccnc23)sc2ccccc12 was read as TAAR1 ag 130*, OX1R antag-1 43, GPR7 antagonist -9, OX1R antag-2 99*, TAAR1 antagonist 94*, CHO parental Ca 49*, TAAR1 ag confirm 39*, Ga16 ag counter 69*, TAAR1 desens 58* and Ga16 antag count 69*.
Screening O=C(COC(=O)/C=C/c1ccc([N+](=O)[O-])cc1)NNC(=O)c1ccccc1 returned TAAR1 ag 1, OX1R antag-1 25, OX1R antag-2 -4, TAAR1 antagonist -4 and CHO parental Ca -10.
For O=C(C(=O)N1CCc2ccccc2C1)c1cn(CC(=O)N2CCCC2)c2ccccc12 the results were TAAR1 ag 50*, OX1R antag-1 16, GPR7 antagonist -12, OX1R antag-2 -10, TAAR1 antagonist 0, CHO parental Ca -21, TAAR1 ag confirm 50*, Ga16 ag counter 3, TAAR1 desens 10 and Ga16 antag count 11.
For O=S1(=O)N=C(N2CCc3ccccc3C2)c2ccccc21 the results were TAAR1 ag 63*, OX1R antag-1 15, GPR7 antagonist -2, OX1R antag-2 -26, TAAR1 antagonist 3, CHO parental Ca -16, TAAR1 ag confirm 61*, Ga16 ag counter 3, TAAR1 desens 9 and Ga16 antag count 8.
Screening O=C([C@H](O)c1ccccc1)N1CCC[C@H]1CO returned TAAR1 ag 3, OX1R antag-1 20, GPR7 antagonist -6, OX1R antag-2 8, TAAR1 antagonist -13 and CHO parental Ca -1.
`CCOC(=O)c1ccc(Oc2cn[nH]c2-c2ccc(OCC(=O)NN)cc2O)cc1` gave TAAR1 ag 86*, OX1R antag-1 5, GPR7 antagonist -17, OX1R antag-2 -4, TAAR1 antagonist 35, CHO parental Ca -6, TAAR1 ag confirm 47*, Ga16 ag counter 17*, TAAR1 desens 27 and Ga16 antag count 21.
For CCOC(=O)c1sc(NCCNc2nc(C)c(C(=O)OCC)s2)nc1C the results were OX1R antag-1 24, OX1R antag-2 -23 and CHO parental Ca -18.
CC(C)Cc1ccc(C(C)NC(=O)c2ccc(=O)[nH]c2)cc1 (stereo not drawn) was read as TAAR1 ag 91*, OX1R antag-1 1, GPR7 antagonist 20, OX1R antag-2 5, TAAR1 antagonist 39, CHO parental Ca 6, TAAR1 ag confirm 94*, Ga16 ag counter 49*, TAAR1 desens 49* and Ga16 antag count 38*.
CC(C)(c1ccccc1)c1ccc(OCCCN2CCNCC2)cc1 was read as TAAR1 ag 50*, OX1R antag-1 20, GPR7 antagonist -1, OX1R antag-2 0, TAAR1 antagonist 3, CHO parental Ca 4, TAAR1 ag confirm 37, Ga16 ag counter 11, TAAR1 desens 14 and Ga16 antag count 12.
For CN(C(=O)CCc1nc(-c2ccccc2F)no1)c1ccccc1 the results were TAAR1 ag 45*, OX1R antag-1 1, GPR7 antagonist -15, OX1R antag-2 -10, TAAR1 antagonist -19, CHO parental Ca 4, TAAR1 ag confirm 6, Ga16 ag counter 7, TAAR1 desens 4 and Ga16 antag count 2.
Screening CC(NC(=O)C(Cc1ccccc1)n1cccc1)c1ccccc1 (stereo not drawn) returned TAAR1 ag 9, OX1R antag-1 8, GPR7 antagonist -3, OX1R antag-2 -37, TAAR1 antagonist -17 and CHO parental Ca -26.
`O=c1[nH]cc(NCCc2ccccc2)c(=O)[nH]1` gave OX1R antag-1 16, GPR7 antagonist -9, OX1R antag-2 -11, CHO parental Ca -21, Ga16 ag counter 0 and Ga16 antag count 16.
For O=C(Cn1cnc2ccccc21)N/N=C/c1cccs1 the results were OX1R antag-1 2, GPR7 antagonist -3, OX1R antag-2 -15, CHO parental Ca -12, Ga16 ag counter 11 and Ga16 antag count 0.
O=C(c1ccco1)N1CCC(c2nc(-c3ccc(F)cc3)no2)CC1 was read as TAAR1 ag 3, OX1R antag-1 4, GPR7 antagonist 11, OX1R antag-2 10, TAAR1 antagonist 6 and CHO parental Ca -2.
`Cc1ccc(-n2nc3c(=O)n(CC(=O)NCCc4ccccc4C)nc(C)c3c2C)cc1` gave OX1R antag-1 14, GPR7 antagonist 9, OX1R antag-2 -22, CHO parental Ca -14, Ga16 ag counter 2 and Ga16 antag count 7.
COC(=O)[C@]12CCCCC=C1N(Cc1cccc3ccccc13)C(=O)[C@H](CC(=O)NCCc1ccccc1OC)C2 was read as TAAR1 ag 45*, TAAR1 antagonist -6, TAAR1 ag confirm 44*, Ga16 ag counter -1, TAAR1 desens 15 and Ga16 antag count 20.
Screening Cc1ccc([C@H]2C(C(=O)O)=CC[C@@H](c3ccc(Cl)cc3)N2S(=O)(=O)c2ccccc2C)cc1 returned OX1R antag-1 31, OX1R antag-2 21 and CHO parental Ca -12.
For CN(CCc1ccccc1)c1cc2c(c3c1ccn3C)C1CCC2O1 (stereo not drawn) the results were TAAR1 ag 78*, TAAR1 antagonist 69*, TAAR1 ag confirm 94*, Ga16 ag counter 2, TAAR1 desens 78* and Ga16 antag count 5.
